Experimental data published in PubChem BioAssay.
The source made the active and inactive calls.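 Rule for the calls, unless noted: active = viability at or under a set limit in both replicates, limit being median viability minus 3 SD (cut at about 48% in these data, passing the limit was not always enough); inconclusive = at or under the limit in just one replicate; inactive = at or above the limit in both replicates.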

Columns and labels:
[1] = reducers of endogenous Her2 protein level, primary screen, SKBR3 breast tumor cells, AlphaScreen, ATP viability (AID 461;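 active = Her2 level under about 52% in both replicate screens, with viability over 70% of control, limit read from the data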;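 for Her2 level: lower value means less Her2 protein in the cells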;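 for viability: percent of carrier control wells set as 100% viability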); settings: 18-24 h, measured here: SKBR3 viability, ATP luminescence, at 10 µM
[2] = biological target: Receptor tyrosine-protein kinase erbB-2 (Homo sapiens) (UniProt P04626); experiment: as above; settings: 18-24 h, at 10 µM, stronger effect = lower value
[3] = SK-BR-3 cell growth inhibitors, pilot screen, 24 h, human (AID 572;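 active = viability at or below 10% of carrier control in both of two separate runs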;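 note: compound exposure lasted between 18 and 24 h rather than exactly 24 h; 100% = carrier-treated control wells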); settings: SK-BR-3 viability, CellTiter-Glo luminescence, at 10 µM, stronger effect = lower value
[4] = HUVEC growth inhibition – cell-based, human, primary screen (AID 575;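 active = viability at or below 30% in both replicate assays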;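 note: 100% = median of untreated cell wells with 0.1% DMSO on each plate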); settings: HUVEC proliferation, CellTiter-Glo luminescence, 72 h; at 10 µM; stronger effect = lower value
How it was run: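 Test system: HUVEC primary cells. Quantity: 1250 endothelial cells in each well. Dosing: single-point 10 µM, DMSO 0.1% final. Incubation: 72 h treatment at 37 °C. Measured by: CTG luminescence. Control set: DMSO cell controls and MePR drug controls. Plate: collagen-coated 384-well format.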

[5] = growth inhibitors of H69AR lung tumor, primary screen, human, duplicate replicates (AID 580); settings: H69AR lung tumor cells viability, ATP luminescence, 72 h; at 10 µM; stronger effect = lower value;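 note: 100% = mean luminescence of untreated wells and 0% = no signal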
[6] = reversal of MRP1-mediated doxorubicin resistance, pilot screen, H69AR cells, doxorubicin co-treatment (AID 601;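 active = viability loss from added drug above about 55%, and viability with drug at most 40%, in both replicates, limit read from the data, passing the limit was not always enough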); settings: CellTiter-Glo, 72 h, at 10 µM; for differential viability (reversal): stronger effect = higher value
[7] = 384-well plate pilot, post-Golgi transport modulator project, inhibition of yeast transport mutant growth (AID 636; in the data active = inhibition above about 31%); settings: absorbance 615 nm, about 18 h, stronger effect = higher value
[8] = growth suppression of yeast trafficking mutant, preliminary HTS, modulators of trafficking downstream of Golgi apparatus project, 1536-format plate, OD 615 nm (AID 637; in the data active = inhibition above about 30%); settings: yeast transport mutant growth, absorbance 615 nm, 18 h; stronger effect = higher value
[9] = H69AR cells + 2 uM doxorubicin, measured here: viability with 2 uM doxorubicin, stronger effect = lower value
[10] = H69AR cells, compound alone cytotoxicity

Receptor tyrosine-protein kinase erbB-2 (Homo sapiens), sequence (P04626 whole entry, looked up): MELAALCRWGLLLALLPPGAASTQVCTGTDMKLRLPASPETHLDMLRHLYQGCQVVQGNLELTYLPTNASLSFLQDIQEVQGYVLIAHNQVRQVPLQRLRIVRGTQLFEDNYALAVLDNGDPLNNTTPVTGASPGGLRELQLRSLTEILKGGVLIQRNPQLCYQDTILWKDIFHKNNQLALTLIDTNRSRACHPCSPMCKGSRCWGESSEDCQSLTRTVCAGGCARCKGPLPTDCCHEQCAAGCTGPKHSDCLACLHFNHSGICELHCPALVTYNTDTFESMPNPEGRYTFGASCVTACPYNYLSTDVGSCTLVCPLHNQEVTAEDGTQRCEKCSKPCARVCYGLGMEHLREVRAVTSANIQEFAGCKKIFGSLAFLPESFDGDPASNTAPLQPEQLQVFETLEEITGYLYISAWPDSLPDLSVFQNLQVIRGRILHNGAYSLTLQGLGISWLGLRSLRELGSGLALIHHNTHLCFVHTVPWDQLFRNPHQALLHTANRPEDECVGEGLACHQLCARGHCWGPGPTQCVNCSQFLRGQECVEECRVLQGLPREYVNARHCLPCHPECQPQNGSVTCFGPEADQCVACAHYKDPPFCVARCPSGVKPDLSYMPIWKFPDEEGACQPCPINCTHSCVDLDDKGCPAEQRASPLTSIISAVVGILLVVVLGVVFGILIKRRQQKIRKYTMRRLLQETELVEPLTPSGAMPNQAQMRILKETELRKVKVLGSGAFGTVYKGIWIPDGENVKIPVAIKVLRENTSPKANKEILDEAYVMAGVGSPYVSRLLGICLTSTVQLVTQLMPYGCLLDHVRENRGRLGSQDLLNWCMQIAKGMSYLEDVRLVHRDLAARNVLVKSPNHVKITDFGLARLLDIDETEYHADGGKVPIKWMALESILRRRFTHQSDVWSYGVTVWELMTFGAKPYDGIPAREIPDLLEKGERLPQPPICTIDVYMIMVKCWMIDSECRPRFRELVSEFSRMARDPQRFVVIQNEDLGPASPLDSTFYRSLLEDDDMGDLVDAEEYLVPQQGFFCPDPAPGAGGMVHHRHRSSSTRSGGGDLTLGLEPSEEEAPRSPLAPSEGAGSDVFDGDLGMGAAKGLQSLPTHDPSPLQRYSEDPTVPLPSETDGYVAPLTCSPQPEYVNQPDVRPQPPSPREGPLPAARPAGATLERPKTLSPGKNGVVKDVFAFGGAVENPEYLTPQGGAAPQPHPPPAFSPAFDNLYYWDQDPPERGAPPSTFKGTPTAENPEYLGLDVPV

Row | SMILES | viability [1] | Her2 level [2] | viability [3] | viability [4] | viability [5] | differential viability (reversal) ([6]; H69AR cells + 2 uM doxorubicin) | viability [6, 9] | viability [6, 10] | inhibition [7] | inhibition [8]
1 | Cc1cccc2cc(COC(=O)C(C)(C)C)c(=O)[nH]c12 | 95.5% | 91.5% (inactive) | 95.5% (inactive) | 108% (inactive) | 97.6% (inactive) | 2.58% (inactive) | 95% | 97.6% | 0.13% (inactive) | 5.17% (inactive)
2 | Clc1ccc(CSc2nnc(Cn3cnc4ccccc43)o2)cc1 | 74.5% | 72% (inactive) | 74.5% (inactive) | 48.2% (inactive) | 99.2% (inactive) | 2.03% (inactive) | 97.2% | 99.2% | -4.32% (inactive) | -1.8% (inactive)
3 | Cc1cc(N2CCC3(CC2)OCCO3)n2nc(C)c(-c3ccc(Cl)cc3)c2n1 | 84.5% | 84% (inactive) | 84.5% (inactive) | 71.9% (inactive) | 90.9% (inactive) | 12.5% (inactive) | 78.4% | 90.9% | -5.68% (inactive) | 2.38% (inactive)
4 | Cc1ccc(Cn2c(SCC(C)C)nc3c2c(=O)n(C)c(=O)n3C)cc1 | 84.5% | 75.5% (inactive) | 84.5% (inactive) | 62.2% (inactive) | 77.5% (inactive) | -12.6% (inactive) | 90.1% | 77.5% | -1.84% (inactive) | 9.34% (inactive)
5 | O=S(=O)(c1cc(Cl)ccc1Br)N1CCOCC1 | 95.5% | 108% (inactive) | 95.5% (inactive) | 103% (inactive) | 91% (inactive) | 0.56% (inactive) | 90.4% | 91% | -2.99% (inactive) | -0.17% (inactive)
6 | CN=Cc1cc(-c2ccccc2)sc1O | 82% | 102% (inactive) | 82% (inactive) | 102% (inactive) | 90% (inactive) | 13% (inactive) | 77% | 90% | 0.41% (inactive) | 32.7% (active)
7 | O=C(CCn1c(=O)sc2ccccc21)Nc1cccnc1 | 104% | 92% (inactive) | 104% (inactive) | 96.8% (inactive) | 99.6% (inactive) | 8.59% (inactive) | 91% | 99.6% | -3.87% (inactive) | 1.48% (inactive)
8 | CCN1C(=O)OC2(CCCCC2)C1(C)O (stereo not given) | 107% | 93.5% (inactive) | 107% (inactive) | 101% (inactive) | 105% (inactive) | 11.4% (inactive) | 94.1% | 105% | 0.13% (inactive) | -7.27% (inactive)
9 | COc1ccc(-c2ccc(-c3nnc(-c4ccncc4)o3)cc2)cc1 | 130% | 103% (inactive) | 130% (inactive) | 119% (inactive) | 96.3% (inactive) | 6.73% (inactive) | 89.5% | 96.3% | -5.87% (inactive) | 0% (inactive)
10 | CCN(CC)CCCN(Cc1cc2cc(OC)ccc2[nH]c1=O)C(=O)Nc1ccccc1 | 90% | 73% (inactive) | 90% (inactive) | 65.8% (inactive) | 77.7% (inactive) | 3.46% (inactive) | 74.3% | 77.7% | -5.73% (inactive) | -1.97% (inactive)
11 | CCS(=O)(=O)N1CCCC(c2nc(-c3cccc(OC)c3)no2)C1 (stereo not given) | 100% | 110% (inactive) | 100% (inactive) | 96.7% (inactive) | 92.7% (inactive) | 0.525% (inactive) | 92.2% | 92.7% | -3.84% (inactive) | -2.7% (inactive)
12 | CC(=O)C1=C(C)NC(SCSc2ccccc2)=C(C#N)C1c1cccnc1 (stereo not given) | 80% | 106% (inactive) | 80% (inactive) | 81.7% (inactive) | 94.1% (inactive) | 6.64% (inactive) | 87.5% | 94.1% | 0.91% (inactive) | -1.64% (inactive)
13 | CN1C(=O)CSc2ccc(NC(=O)N3CCN(c4ccccn4)CC3)cc21 | 102% | 88.5% (inactive) | 102% (inactive) | 58.2% (inactive) | 91.3% (inactive) | 12.2% (inactive) | 79.1% | 91.3% | -0.4% (inactive) | 3.61% (inactive)
14 | Nn1c(CSc2nc3ccccc3o2)nnc1CSc1nc2ccccc2o1 | 86% | 94.5% (inactive) | 86% (inactive) | 115% (inactive) | 103% (inactive) | 24.1% (inactive) | 78.6% | 103% | -4.4% (inactive) | -1.8% (inactive)
15 | O=C1C(c2ccncc2)=C(O)c2ccccc21 | 100% | 87% (inactive) | 100% (inactive) | 73.6% (inactive) | 82.2% (inactive) | -3.63% (inactive) | 85.9% | 82.2% | -1.05% (inactive) | 12.7% (inactive)
16 | CCC(=O)Nc1c2c(nn1-c1ccccc1C)CSC2 | 86.5% | 89.5% (inactive) | 86.5% (inactive) | 104% (inactive) | 102% (inactive) | 12.8% (inactive) | 89.4% | 102% | -4.42% (inactive) | -3.65% (inactive)
17 | Cc1ccc(Nc2cc(-n3nc(C)cc3C)ncn2)cc1 | 96.5% | 97% (inactive) | 96.5% (inactive) | 70.7% (inactive) | 74.8% (inactive) | -7.74% (inactive) | 82.6% | 74.8% | -0.26% (inactive) | -1.97% (inactive)
18 | CCn1ncc(Cl)c1C(=O)Nc1ccncc1 | 114% | 94.5% (inactive) | 114% (inactive) | 97.5% (inactive) | 98.6% (inactive) | 14.8% (inactive) | 83.7% | 98.6% | -4.4% (inactive) | -1.97% (inactive)
19 | O=C(NCCC1=CCCCC1)c1cc2c(s1)CS(=O)(=O)C2 | 114% | 93.5% (inactive) | 114% (inactive) | 85.7% (inactive) | 88.5% (inactive) | 4.64% (inactive) | 83.8% | 88.5% | -3.77% (inactive) | -3.28% (inactive)
20 | CC1CN(S(=O)(=O)c2cccc(C(=O)OCc3cc(=O)oc4cc(O)ccc34)c2)CC(C)O1 (stereo not given) | 80.5% | 87% (inactive) | 80.5% (inactive) | 61.1% (inactive) | 78.2% (inactive) | 16.1% (inactive) | 62.1% | 78.2% | -6% (inactive) | -4.43% (inactive)
21 | COCCN(C(=O)Cn1nnc2ccccc21)C(C(=O)NC1CCCC1)c1cc(OC)ccc1OC (stereo not given) | 86% | 106% (inactive) | 86% (inactive) | 101% (inactive) | 93.9% (inactive) | -0.19% (inactive) | 94.1% | 93.9% | -0.8% (inactive) | -4.92% (inactive)
22 | CC(C)(C)C(=O)CCN1C(=O)C2(OCCO2)c2ccccc21 | 104% | 106% (inactive) | 104% (inactive) | 83.9% (inactive) | 103% (inactive) | 9.06% (inactive) | 94.1% | 103% | -1.82% (inactive) | -2.3% (inactive)
23 | CCOc1ccc2[nH]c(=O)c(C(c3nnnn3CC3CCCO3)N3CCc4ccccc4C3)cc2c1 (stereo not given) | 97% | 82.5% (inactive) | 97% (inactive) | 81.1% (inactive) | 85.8% (inactive) | 36.5% (inactive) | 49.2% | 85.8% | -4.93% (inactive) | 2.62% (inactive)
24 | COc1cc(C2=NOC(C(=O)NCc3ccc(F)cc3)C2)cc(OC)c1OC (stereo not given) | 84% | 74.5% (inactive) | 84% (inactive) | 39.9% (inactive) | 31.6% (active) | -52.3% (inactive) | 83.9% | 31.6% | -4.74% (inactive) | -1.43% (inactive)
25 | CSCSC1=C(C#N)C(c2ccc(Cl)cc2)C(C(C)=O)=C(C)N1 (stereo not given) | 106% | 94.5% (inactive) | 106% (inactive) | 64.3% (inactive) | 75.2% (inactive) | -5.35% (inactive) | 80.6% | 75.2% | -5.32% (inactive) | 1.31% (inactive)
26 | Cn1c(=O)cc(SCC(=O)N2CCOCC2)c2ccc(Cl)cc21 | 108% | 99.5% (inactive) | 108% (inactive) | 76.1% (inactive) | 93.2% (inactive) | 9.88% (inactive) | 83.3% | 93.2% | -2.37% (inactive) | -1.61% (inactive)
27 | O=C(NCc1cccnc1)c1ccc(=O)oc1 | 89.5% | 90% (inactive) | 89.5% (inactive) | 106% (inactive) | 83.4% (inactive) | -4.97% (inactive) | 88.3% | 83.4% | -5.81% (inactive) | -5.33% (inactive)
28 | CCOc1ccc(C2C(C#N)=C(N)Oc3cc(C)n(CCN(C)C)c(=O)c32)cc1OCC (stereo not given) | 84% | 79.5% (inactive) | 84% (inactive) | 90.3% (inactive) | 101% (inactive) | 17.7% (inactive) | 83.3% | 101% | -4.32% (inactive) | -1.43% (inactive)
29 | CCn1c(C)nc2cc(C(=O)OCCC(F)(F)F)ccc21 | 100% | 112% (inactive) | 100% (inactive) | 108% (inactive) | 89.8% (inactive) | -3.94% (inactive) | 93.7% | 89.8% | -2.44% (inactive) | 7.67% (inactive)
